Shown are actives, neighbours in structure and some others; about 3.2% of the full set was active somewhere.
CHO parental Ca – signal in parental CHO cells, OX1R antagonist counter-screen | 0.63% of 330,000 active | inhibition, % at 5.6 µM | AID 463079 | parental CHO-K1, ATP-induced calcium, Fluo-8 fluorescence;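 active means inhibition above that plate's mean sample inhibition plus 3 SD, cut at about 26% in these data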
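Test system: parental CHO cells; detection: calcium-sensitive Fluo-8 fluorescence; evaluation: percent inhibition of calcium signal; also added: ATP as calcium-mobilizing challenge; repeats: one well per compound; control set: ATP-challenged DMSO wells low, unchallenged DMSO wells high; compound: single nominal dose of 5.6 µM per compound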
OX1R antag-1 – antagonists of human orexin 1 receptor (OX1R); O43613; OX1R-expressing cells, FRET antagonist read-out; AID 485270; inhibition, % at 6.6 µM; 1.8% of 330,000 active; in the data active means inhibition mostly above about 38%, no sharp cut-off; inactive means mostly below about 40%
Target sequence (O43613 whole entry, looked up): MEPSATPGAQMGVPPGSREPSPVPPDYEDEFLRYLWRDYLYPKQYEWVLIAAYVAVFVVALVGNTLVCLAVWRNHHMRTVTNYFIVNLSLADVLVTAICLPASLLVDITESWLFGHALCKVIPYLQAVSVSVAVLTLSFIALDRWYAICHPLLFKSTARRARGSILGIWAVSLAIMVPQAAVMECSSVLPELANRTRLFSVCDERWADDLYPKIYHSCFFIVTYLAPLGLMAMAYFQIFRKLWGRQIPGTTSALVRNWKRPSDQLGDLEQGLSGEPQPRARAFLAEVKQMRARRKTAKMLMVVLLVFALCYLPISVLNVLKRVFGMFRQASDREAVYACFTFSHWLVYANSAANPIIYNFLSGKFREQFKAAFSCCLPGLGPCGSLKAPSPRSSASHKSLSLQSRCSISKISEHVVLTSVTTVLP
TRPN1 ag – zebrafish TRPN1 (NompC) channel agonism; HEK293 zebrafish TRPN1-YFP, Fluo-8 calcium fluorescence; 100% = response to 87 µM carbachol; activation, % at 3 µM; 0.18% of 220,000 active; AID 1424;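 active means activation above its plate's cutoff, the mean activation of test wells on that plate plus 3 SD, cut at about 19% in these data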
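Assay system: Zebrafish TRPN1-YFP in HEK293 cells | Incubation: Dye loading 1 h at 37 °C, then 30 min room temperature | Measured by: Kinetic Fluo-8 fluorescence, ex 470-495, em 515-575 nm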
GPR7 antag – antagonists of human GPR7 (neuropeptides B/W receptor 1). 1.1% of 290,000 active. inhibition, % at 4.4 µM. AID 1861. GPR7-expressing cells, fluorescence antagonist assay; in the data active means inhibition above about 16%, passing the limit was not always enough;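 further: cells stimulated with the agonist NPW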
Target sequence (P48145 whole entry, looked up): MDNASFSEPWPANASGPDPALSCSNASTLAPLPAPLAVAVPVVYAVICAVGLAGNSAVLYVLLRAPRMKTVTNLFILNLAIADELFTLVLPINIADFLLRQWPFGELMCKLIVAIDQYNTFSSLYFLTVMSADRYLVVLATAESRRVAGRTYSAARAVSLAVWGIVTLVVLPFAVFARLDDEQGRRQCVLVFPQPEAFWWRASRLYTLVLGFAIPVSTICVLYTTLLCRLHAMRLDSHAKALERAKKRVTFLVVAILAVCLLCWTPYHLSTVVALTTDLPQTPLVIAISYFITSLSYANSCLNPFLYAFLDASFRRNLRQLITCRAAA
TRPML3 ag – agonists of human TRPML3 channel. AID 1448. HEK293 TRPML3-YFP, Fluo-8 calcium fluorescence; 100% = the carbachol control signal. 0.29% of 220,000 active. Q8TDD5. activation, % at 3 µM;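 active means activation above its plate's cutoff, the mean activation of the plate's test wells plus 3 SD, cut at about 12% in these data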
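Test system: HEK293 cells stably carrying human TRPML3-YFP; Doses: single dose, 3 µM final nominal compound, 0.3% DMSO final; Schedule: dye loading 1 h 37 °C then 30 min ambient, 125 s read; Technique: Fluo-8 calcium fluorescence; Benchmarks: high control carbachol 87 µM, low control DMSO.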
OX1R antag-2 – human HCRTR1 antagonism | AID 434989 | CHO/OX1R cells, Fluo-8 calcium fluorescence, orexin A | 0.43% of 330,000 active | O43613 | inhibition, % at 5 µM;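 active means inhibition above its plate's threshold, mean inhibition of all tested compounds on the plate plus 3 SD, cut at about 37% in these data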
GPR7 antag conf – human GPR7 antagonism, confirmation assay; shares compounds with GPR7 antag; GPR7-expressing cells, calcium fluorescence antagonist mode; inhibition, % at 4.4 µM; 52% of 2,400 active; AID 1952; in the data active means inhibition above about 24%;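 further: stimulated with the GPR7 agonist NPW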
MCHR1 antagonist – MCHR1 (human) antagonism in GPR7 counter-screen | MCHR1-expressing cells, fluorescence antagonist assay | AID 2148 | 62% of 2,400 active | inhibition, % at 4.4 µM | shares compounds with GPR7 antag; in the data active means inhibition above about 22%
Each line names hits and unclear results; the compound was inactive in the other large screens (follow-up assays come after a bar, where shown).

CC(=O)c1cccc(NC(=O)c2ccc(N(Cc3ccc(C)cc3)S(C)(=O)=O)cc2)c1	GPR7 antag 37 | GPR7 antag conf inactive | MCHR1 antagonist 50
CCCCn1c(NS(=O)(=O)c2ccccc2)c(S(=O)(=O)c2ccc(C)cc2)c2nc3ccccc3nc21	GPR7 antag 31 | GPR7 antag conf 35 | MCHR1 antagonist 41
CCN1CCN(C(CNS(=O)(=O)c2ccc(F)cc2)c2cccnc2)CC1 (stereo unspecified)	none (no result: TRPN1 ag, TRPML3 ag)
Cn1c(N)c(C(=O)COC(=O)/C=C/c2ccc(S(=O)(=O)N3CCOCC3)cc2)c(=O)n(C)c1=O	GPR7 antag 24 | GPR7 antag conf inactive | MCHR1 antagonist inactive
Cc1ccc(NC(=O)C2CCN(S(=O)(=O)c3ccc4c(c3)NC(=O)C(C)S4)CC2)c(C)c1 (stereo unspecified)	none (no result: TRPN1 ag, TRPML3 ag)
CCOC(=O)c1ccc(NC(=O)Nc2ccc(F)cc2)cc1	OX1R antag-1 52, TRPN1 ag 21, GPR7 antag 23 | GPR7 antag conf 47 | MCHR1 antagonist 55
COc1ccc(C(=O)c2ccc(N(C)C)cc2)c(OC)c1	none
COc1ccc(OCC(=O)Nc2c3c(nn2-c2ccc(OC)cc2)CS(=O)(=O)C3)cc1	none (no result: TRPN1 ag, TRPML3 ag)
O=C(NC(NC(=S)Nc1ccccc1Cl)C(Cl)(Cl)Cl)c1cccc(Cl)c1 (stereo unspecified)	GPR7 antag 27 | GPR7 antag conf 49 | MCHR1 antagonist 61
COc1cccc(-n2ccnc2SCC(=O)Nc2ccccc2F)c1	GPR7 antag 21 | GPR7 antag conf inactive | MCHR1 antagonist inactive
COc1ccc(C(CNC(=O)Cc2c(F)cccc2Cl)N2CCCCC2)cc1 (stereo unspecified)	none
CCCCN(CC(=O)Nc1c(C)cccc1CC)C(=O)SCC	GPR7 antag 36 | GPR7 antag conf 39 | MCHR1 antagonist 30
OC(COc1ccccc1F)CN1CCC(Cc2ccccc2)CC1 (stereo unspecified)	none (no result: TRPN1 ag, TRPML3 ag)
CC(=O)c1cccc(OCC(=O)Nc2ccccc2N2CCOCC2)c1	none (no result: TRPN1 ag, GPR7 antag, TRPML3 ag)
CCOc1ccc(C(C)NC(=S)NCc2ccc(Cl)cc2)cc1 (stereo unspecified)	GPR7 antag 30 | GPR7 antag conf 61 | MCHR1 antagonist 70
O=S(=O)(Nc1cccnc1)c1cccc(C(F)(F)F)c1	none
CC(c1ccccc1C(O)(c1ccccc1)c1ccccc1)N(C)C (stereo unspecified)	CHO parental Ca 30, TRPN1 ag 22, GPR7 antag 68, TRPML3 ag 15 | GPR7 antag conf 92 | MCHR1 antagonist 96
Cc1ccccc1NC(=S)N(Cc1cccs1)C1CCCCC1	none
Cn1c(Cc2cccc3ccccc23)nnc1SCc1ccc([N+](=O)[O-])cc1	GPR7 antag 29 | GPR7 antag conf inactive | MCHR1 antagonist inactive
Cc1ccc(C(=O)OCC(=O)c2c(N)n(C)c(=O)n(C)c2=O)cc1S(=O)(=O)N1CCOCC1	none (no result: TRPN1 ag, GPR7 antag, TRPML3 ag)
C=CCN(CC(=O)Nc1c(C)cccc1CC)C(=O)SCCC	GPR7 antag 27 | GPR7 antag conf inactive | MCHR1 antagonist inactive
O=[N+]([O-])c1ccc(C2CC(c3ccccc3)=Nc3ccccc3S2)cc1 (stereo unspecified)	none | GPR7 antag conf inactive | MCHR1 antagonist 74
COc1ccc(C[C@H]2CN3C(=NC[C@@H]3Cc3ccccc3)N2CCNC(=O)CCC2CCCCC2)cc1	GPR7 antag 37 | GPR7 antag conf 52 | MCHR1 antagonist 39
COc1ccccc1-c1cc(-c2ccc(O)cc2)nc(N)c1C#N	GPR7 antag 37 (no result: TRPN1 ag, TRPML3 ag) | GPR7 antag conf inactive | MCHR1 antagonist inactive
C/[N+]([O-])=C\c1cccc(OCCN2CCN(c3ncc(C(F)(F)F)cc3Cl)CC2)c1	none (no result: TRPN1 ag, TRPML3 ag)
O=C(CN(Cc1ccccc1Cl)C(=O)CCC(=O)Nc1nccs1)NCC1CCCO1 (stereo unspecified)	none (no result: TRPN1 ag, TRPML3 ag)
Cc1ccsc1C(=O)NNC(=O)C1CCCCC1C(=O)O (stereo unspecified)	GPR7 antag 23 | GPR7 antag conf inactive | MCHR1 antagonist inactive
COc1ccccc1CNCC(O)Cn1c2ccccc2c2ccccc21 (stereo unspecified)	GPR7 antag 37 | GPR7 antag conf 68 | MCHR1 antagonist 73
CCCc1ccc(C(=O)NNc2cccc(C)c2)cc1	none
Cc1cc(C(C)(C)C)ccc1OCCCCN1CCCC1	none
O=c1[nH]c(-c2ccccc2)cnc1-c1ccccc1	none (no result: TRPN1 ag, GPR7 antag, TRPML3 ag)
CC(CCc1ccccc1)NC(=O)CN1CCSc2ccccc21 (stereo unspecified)	none
NC(=O)CN1CCOCCOCCN(CC(N)=O)CCOCCOCC1	GPR7 antag 61 | GPR7 antag conf inactive | MCHR1 antagonist inactive
CCOc1ccc(NC2c3ccccc3C(=O)N2Cc2ccc3c(c2)OCO3)cc1 (stereo unspecified)	none
Cc1ccc(NC(=O)Nc2ccc(F)cc2)cc1Cl	CHO parental Ca 41, GPR7 antag 28 | GPR7 antag conf inactive | MCHR1 antagonist 52
COc1ccc(Cl)cc1N(C(=O)c1ccco1)C(C(=O)NC1CCCC1)c1ccco1 (stereo unspecified)	GPR7 antag 29 (no result: TRPN1 ag, TRPML3 ag) | GPR7 antag conf 28 | MCHR1 antagonist 22
COC(=O)c1ccccc1NC(=O)CSc1nc(Nc2ccccc2)nc(N2CCOCC2)n1	none (no result: TRPN1 ag, TRPML3 ag)
CC(C)OCCCNC(=O)c1cn(C)c2ccc(S(=O)(=O)N(C)C3CCCCC3)cc2c1=O	none (no result: TRPN1 ag, TRPML3 ag)
Cc1cccc(Cn2c(-c3ccc[nH]c3=O)nc3ccccc32)c1	none (no result: TRPN1 ag, TRPML3 ag)
Cc1cc(S(=O)(=O)N2CCOCC2)ccc1OCC(=O)Nc1ccc(Br)cc1F	none (no result: TRPN1 ag, TRPML3 ag)
CC(C)(C)c1cc(CCC(=O)Nc2ccncc2)cc(C(C)(C)C)c1O	none (no result: TRPN1 ag, TRPML3 ag)
CC(=O)Oc1c(C)cc(Cl)cc1C(=O)Nc1ccc([N+](=O)[O-])cc1Cl	OX1R antag-1 71, TRPN1 ag 26, GPR7 antag 25 | GPR7 antag conf 59 | MCHR1 antagonist 62
Cc1sc(NC(=O)C2CCCCC2C(=O)O)c(C(N)=O)c1-c1ccccc1 (stereo unspecified)	none
CC1CCCN(S(=O)(=O)c2cc3c4c(c2)CCN4C(=O)CC3)C1 (stereo unspecified)	none (no result: TRPN1 ag, GPR7 antag, TRPML3 ag)
COc1ccc(N2CC(C(=O)N[C@H](C(=O)NC3CCCCC3)C(C)C)CC2=O)cc1 (stereo partly specified)	none (no result: TRPN1 ag, TRPML3 ag)
O=C(OCc1ccccc1)C1=NNC2C(=O)N(c3ccccc3)C(=O)C12 (stereo unspecified)	GPR7 antag 23 | GPR7 antag conf inactive | MCHR1 antagonist inactive
Cc1ccc(C(OCC(O)CNCc2ccc(F)cc2)c2ccccc2)cc1 (stereo unspecified)	GPR7 antag 41 (no result: TRPN1 ag, TRPML3 ag) | GPR7 antag conf 30 | MCHR1 antagonist 65
